Shown are actives, neighbours in structure and some others; about 2.8% of the full set was active somewhere.
SR-BI DiI inh: inhibitors of mouse SR-BI mediated HDL lipid uptake | Q61009 | ldlA[mSR-BI] CHO cells, DiI-HDL uptake fluorescence, 3 h | inhibition, % at 12.5 µM | 0.96% of 320,000 active;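 active means mean replicate inhibition of at least 70% and a set share of replicates each scoring 70 or more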;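 further: 0% = median of neutral control wells and 100% = median of positive control wells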
CAL PDZ FP-1: inhibitors of human CAL PDZ peptide binding; Q9HD26; purified CAL PDZ, TMR-peptide fluorescence polarization, 1 h; inhibition, % at 24.9 µM; 0.92% of 300,000 active;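 active means mean inhibition of at least 30% with at least half of replicates also reaching 30%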;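 further: 0% = DMSO neutral control and 100% = excess unlabeled competitor peptide PRC23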
dFosB act: mouse delta FosB homodimer activation | P13346 | purified delta FosB, TAMRA-CDK5 oligo fluorescence polarization; percent of positive-control signal above neutral wells | activation, % at 25 µM | 0.99% of 340,000 active | AID 493131;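 active means mean activation above about 17%, with every replicate also reaching it, limit read from the data, passing the limit was not always enough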
Target sequence (P13346 whole entry, looked up): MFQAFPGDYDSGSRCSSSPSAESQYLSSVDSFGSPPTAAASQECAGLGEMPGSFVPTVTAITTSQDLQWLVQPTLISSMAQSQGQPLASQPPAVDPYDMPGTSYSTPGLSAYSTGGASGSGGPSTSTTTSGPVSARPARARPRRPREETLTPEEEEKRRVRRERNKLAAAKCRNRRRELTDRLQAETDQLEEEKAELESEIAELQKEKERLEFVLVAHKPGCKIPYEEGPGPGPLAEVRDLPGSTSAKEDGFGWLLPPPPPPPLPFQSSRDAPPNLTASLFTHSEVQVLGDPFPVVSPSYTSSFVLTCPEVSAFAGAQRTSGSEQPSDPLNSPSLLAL
CAL PDZ FP-2: blocks peptide binding to human CAL PDZ domain. AID 504414. 0.02% of 330,000 active. purified CAL PDZ, TMR-peptide fluorescence polarization, 1 h. inhibition, % at 20 µM;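 active means highest replicate inhibition of at least 40%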;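 further: plate controls were DMSO neutral control wells for no effect and unlabeled competitor peptide control wells for full effect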
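material = purified tagged CAL PDZ domain construct (CerCALP) | compound dosing = 20 µM, one dose | times = 1 h at RT | measured by = fluorescence polarization from S- and P-plane intensities, G-factor corrected | read-out = inhibition from polarization loss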
SR-BI DiI-HDL act: SR-BI HDL lipid transfer activation. activation, % at 12.5 µM. CHO ldlA[mSR-BI] cells, DiI-HDL uptake fluorescence, 3 h; 100 = double the neutral-control signal. AID 504775. 0.096% of 320,000 active;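 active means mean replicate activation of at least 60% and every replicate at or above 60%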;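 further: 0% = median plate neutral-control signal and 100% = twice that signal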
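Material: SR-BI-overexpressing, LDLR-lacking CHO cells; schedule: compound exposure 3 h, 37 °C; reagent: DiI-labelled HDL at 10 µg/mL final; technique: bottom-read fluorescence, 550/595 nm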
Numbers without * were called inactive; . = no result shown.

SMILES | SR-BI DiI inh | CAL PDZ FP-1 | dFosB act | CAL PDZ FP-2 | SR-BI DiI-HDL act
COC(=O)c1c(C)nc2nonc2c1N | 4.0 | 172.5* | -1.5 | 0.5 | -4.0
C/C(=N\O)c1ccc2c(c1)OCCO2 | -21.3 | . | -9.4 | -0.6 | 21.3
CCc1nnc(NC(=O)C2CCCN(c3nc4ccccc4s3)C2)s1 (centres undefined) | -3.7 | . | -3.1 | -1.9 | 3.7
Cc1cccc(N2CCN(C(=S)Nc3ccc4nc(N5CCN(C)CC5)cc(C)c4c3)CC2)c1C | 89.0* | -3.6 | -16.5 | -0.7 | -89.0
Cc1ccccc1N(CC(=O)N1CCOCC1)S(C)(=O)=O | -7.7 | -3.3 | 2.4 | -0.7 | 7.7
Cc1ccc(NC(=O)c2ccccc2OCC(=O)c2ccccc2)cc1 | 78.1* | -3.5 | -4.8 | -1.0 | -78.1
CN(C)C(=O)COC(=O)c1cccc(CN2C(=O)c3ccccc3C2=O)c1 | -14.3 | -4.9 | 1.3 | . | 14.3
CN1CCN(c2ccc([N+](=O)[O-])cc2C(=O)c2ccc(Br)cc2)CC1 | 10.4 | . | 3.1 | -0.1 | -10.4
CN(C)CCCNc1c2ccccc2nc2ccccc12 | -14.5 | -4.2 | 71.9* | . | 14.5
COc1cc2c(c(OC)c1OC)CCc1cnoc1-2 | 18.8 | -2.0 | 10.5 | -2.9 | -18.8
O=C(CCN1C(=O)/C(=C/c2ccccc2)SC1=S)Nc1cccnc1 | -13.6 | -1.7 | -4.3 | -1.1 | 13.6
COc1ccc(C(=O)Nc2ccc(C(=O)N3CCC(C)CC3)cc2)cc1OC | 39.5 | -1.4 | -8.7 | -3.0 | -39.5
C=CCNC(=O)c1onc(CSc2ccccn2)c1C(=O)NCC=C | -24.8 | -2.8 | 2.8 | 0.2 | 24.8
CCOc1ccc(-n2cc(C(=O)N3CCCCCC3)c3cc(OC)c(OC)cc3c2=O)cc1 | 74.6* | -2.0 | -12.9 | -0.7 | -74.6
COc1ccc(NC(=O)Cn2nnc(-c3ccccc3NC(=O)c3ccco3)n2)cc1 | 26.9 | -0.8 | 26.5* | -0.3 | -26.9
CNc1nc(N/N=C/c2cc([N+](=O)[O-])ccc2F)nc(Nc2ccccc2)n1 | 75.0* | -1.2 | 93.5* | 0.2 | -75.0
O=[N+]([O-])c1ccc(N/N=C/c2c[nH]c3ccccc23)c(S(=O)(=O)Nc2ccc(Cl)cc2)c1 | 94.0* | -1.6 | 8.3 | 0.6 | -94.0
O=C(NCC1CCCO1)c1ccc(CNS(=O)(=O)c2cccc(Cl)c2)cc1 (centres undefined) | 8.3 | 0.3 | -0.8 | -2.9 | -8.3
COc1ccc(CN2CCN(C(=O)C3CCN(S(=O)(=O)c4cccs4)CC3)CC2)c(OC)c1OC | 75.8* | -1.1 | 1.8 | -0.4 | -75.8
CCOc1ccc(NC(=O)/C(C#N)=C\c2ccc(N3CCCC3)c(C)c2)cc1 | 100.7* | -1.7 | -5.0 | -0.7 | -100.6
O=C(CCN1C(=O)/C(=C/c2ccccc2)SC1=S)Nc1ccccn1 | -4.6 | -3.9 | 0.4 | -2.2 | 4.6
CCN1CCN(c2cc(C)c3cc(NC(=S)NCCCN4CCc5ccccc5C4)ccc3n2)CC1 | 13.9 | -4.4 | 36.7* | 1.1 | -13.9
CC1(C(=O)OCC(=O)NC(=O)NCc2ccccc2)CC1(Cl)Cl (centres undefined) | -62.5 | 3.5 | -8.1 | -4.2 | 62.5*
COc1cccc(C(=O)Nc2ccc3nc(N4CCOCC4)cc(C)c3c2)c1 | 78.5* | -0.7 | -1.2 | 1.1 | -78.5
CN(CC(=O)Nc1ccc(Cl)c(Cl)c1)C(=O)C1CCC1 | -7.1 | . | 3.4 | -0.6 | 7.1
C=CCc1cc(Cl)ccc1OCCOCCN(C)C | -22.8 | 8.4 | -8.7 | 0.8 | 31.9
COCCCn1c(SC(C)C(=O)Nc2c(C)n(C)n(-c3ccccc3)c2=O)n[nH]c1=O (centres undefined) | -0.3 | 43.0* | -3.7 | -0.3 | 0.3
COc1ccccc1NC(=O)CN1CCC(c2nc3ccc(C)cc3[nH]2)CC1 | -9.5 | 93.1* | -12.8 | -0.9 | 9.5
COn1c(SCc2ccc(C)cc2C)nc2ccccc2c1=O | 29.5 | 48.1* | -5.9 | . | -29.5
CCC(=O)Nc1nc(C)c(-c2csc(Nc3cccc(O)c3)n2)s1 | 51.4 | 0.0 | -12.8 | -0.6 | -51.4

Assay outcomes (PubChem)
